# Experimental data from ChEMBL document CHEMBL3822410, “Novel substituted isoxazole FXR agonists with cyclopropyl, hydroxycyclobutyl and hydroxyazetidinyl linkers: Understanding and improving key determinants of pharmacological properties” (Bioorg Med Chem Lett, 2016).
# Activity calls are given as the source filed them. The calls are words filed in the database; no cut-off is given here.
# Tests used:
# Bile acid receptor [1] = molecular target: T1, Bile acid receptor (Homo sapiens, UniProt Q96RI1); assay: Agonist activity at GST-tagged FXR LBD (187 to 472 residues) (unknown origin) assessed as FXR interaction with b-CPSSHSSLTERHKILHRLLQEGSPS-COOH by FRET assay
# T1 sequence (Q96RI1 whole entry): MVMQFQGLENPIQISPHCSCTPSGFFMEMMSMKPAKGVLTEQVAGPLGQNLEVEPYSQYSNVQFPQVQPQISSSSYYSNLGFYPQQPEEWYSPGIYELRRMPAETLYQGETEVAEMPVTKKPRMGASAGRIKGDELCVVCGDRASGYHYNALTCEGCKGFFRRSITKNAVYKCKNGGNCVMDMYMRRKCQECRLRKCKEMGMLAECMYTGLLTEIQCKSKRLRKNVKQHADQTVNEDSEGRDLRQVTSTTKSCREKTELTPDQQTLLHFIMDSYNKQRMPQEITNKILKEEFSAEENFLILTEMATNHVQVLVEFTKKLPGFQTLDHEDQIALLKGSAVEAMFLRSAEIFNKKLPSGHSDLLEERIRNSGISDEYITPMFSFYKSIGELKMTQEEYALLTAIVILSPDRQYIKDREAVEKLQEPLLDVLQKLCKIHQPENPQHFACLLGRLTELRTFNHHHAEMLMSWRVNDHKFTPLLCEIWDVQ
# [2] = molecular target: T2, Bile acid receptor (Homo sapiens) (UniProt Q96RI1); assay: Agonist activity at GST-tagged FXR LBD (187 to 472 residues) (unknown origin) assessed as FXR interaction with b-CPSSHSSLTERHKILHRLLQEGSPS-COOH by FRET assay relative to GW4064
# T2 sequence (whole entry): T1 sequence (Q96RI1 whole entry)
# Bile acid receptor [3] = molecular target: T1, Bile acid receptor; assay: Agonist activity at C-terminal Gal4-tagged human FXR (187 to 472 residues) expressed in HEK-293 cells co-expressing pFRluc by mammalian one hybrid assay; type: cell-based, HEK293
# In short: (§1)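 Transient transfection of HEK293 cells with Gal4 DBD–human FXR LBD (187–472) chimera under CMV promoter plus pFRluc Gal4-driven firefly luciferase reporter. Cells treated with serial compound dilutions. EC50 from at least three experiments; efficacy is extrapolated maximum signal of the dose-response, GW4064 set to 100%.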
# [4] = molecular target: T2, Bile acid receptor (Homo sapiens); assay: Agonist activity at C-terminal Gal4-tagged human FXR (187 to 472 residues) expressed in HEK-293 cells co-expressing pFRluc by mammalian one hybrid assay relative to GW4064; type: cell-based; settings: HEK293; in short: as §1
# [5] = Aqueous solubility of the compound; type: physicochemical; settings: buffer
# [6] = Permeability of the compound assessed as compound influx measured after 16 hrs by PAMPA assay; type: ADME
# In short: (§2)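 PAMPA, 16 h at rt. Flux = [C_acceptor/(C_donor + C_acceptor)] × 100 × 2. Membrane enrichment = C_membrane × 2/(C_acceptor + C_donor), membrane phase extracted into a volume equal to the acceptor or donor compartment.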
# [7] = Permeability of the compound assessed as compound enrichment in membrane compartment measured after 16 hrs by PAMPA assay relative to control; type: ADME; in short: as §2
# [8] = molecular target: T3, Nuclear receptor subfamily 1 group I member 2 (Homo sapiens, UniProt O75469); assay: Agonist activity at PXR (unknown origin) up to 5 uM
# T3 sequence (O75469 whole entry): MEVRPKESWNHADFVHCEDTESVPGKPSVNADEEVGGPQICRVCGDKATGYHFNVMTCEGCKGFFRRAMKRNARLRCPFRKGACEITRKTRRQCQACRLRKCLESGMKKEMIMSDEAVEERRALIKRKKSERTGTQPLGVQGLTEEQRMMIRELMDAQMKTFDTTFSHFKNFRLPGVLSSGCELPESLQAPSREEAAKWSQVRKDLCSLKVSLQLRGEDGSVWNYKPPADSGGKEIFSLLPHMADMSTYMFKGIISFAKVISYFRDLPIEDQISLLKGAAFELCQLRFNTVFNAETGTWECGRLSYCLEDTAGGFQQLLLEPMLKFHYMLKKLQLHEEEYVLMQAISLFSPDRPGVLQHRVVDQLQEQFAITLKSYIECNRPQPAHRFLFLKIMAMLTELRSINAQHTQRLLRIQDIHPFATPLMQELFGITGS
# Mus musculus [9] = assay: Reduction in total cholesterol level in high fat diet enriched with cholesterol fed C57BL/6J mouse plasma at 10 mg/kg, po through gavage for 10 days measured after 4 hrs of final dosage relative to vehicle treated-control; type: functional, organism-based
# In short: (§3)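 C57BL/6J mice pre-fed and kept on high fat diet (60% kcal fat) with 1% (w/w) cholesterol; 10 mg/kg by oral gavage for 10 days. Plasma total cholesterol and triglycerides taken at sacrifice 4 h after final dose, expressed as % change versus vehicle group.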
# [10] = Oral bioavailability in C57BL/6J mouse at 5 mg/kg; type: ADME, organism-based; settings: in vivo
# In short: (§4)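 Mice dosed 5 mg/kg orally and 1 mg/kg intravenously; bioavailability from both arms, all other parameters (AUC, Cmax, T1/2, Cl/F, Vd/F) calculated from the oral arm.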
# [11] = Half life in C57BL/6J mouse at 5 mg/kg, po and 1 mg/kg, iv; type: ADME, organism-based; settings: in vivo; in short: as §4
# [12] = Apparent oral clearance in C57BL/6J mouse at 5 mg/kg; type: ADME, organism-based; settings: in vivo; in short: as §4
# [13] = Apparent oral volume of distribution in C57BL/6J mouse at 5 mg/kg; type: ADME, organism-based; settings: in vivo; in short: as §4
# [14] = AUC in C57BL/6J mouse at 5 mg/kg, po and 1 mg/kg, iv; type: ADME, organism-based; settings: in vivo; in short: as §4
# [15] = Cmax in C57BL/6J mouse at 5 mg/kg, po and 1 mg/kg, iv; type: ADME, organism-based; settings: in vivo; in short: as §4
# Mus musculus [16] = assay: Reduction in total triglyceride level in high fat diet enriched with cholesterol fed C57BL/6J mouse plasma at 10 mg/kg, po through gavage for 10 days measured after 4 hrs of final dosage relative to vehicle treated-control; type: functional, organism-based; in short: as §3
smiles,measurement,setting,value
O=C(O)c1cncc(N2CC(O)(c3ccc(OCc4c(-c5c(Cl)cccc5Cl)noc4C4CC4)cc3Cl)C2)c1,EC50,Bile acid receptor [1],7 nM
same,Efficacy,[2],102%
same,EC50,Bile acid receptor [3],552 nM
same,Efficacy,[4],71%
same,solubility,[5],197 µM
same,permeability,[6],35%
same,fold change (FC),[7],3
same,Activity,[8],Not Active
CC(C)n1nc(C(=O)O)cc1[C@H]1C[C@](O)(c2ccc(OCc3c(-c4c(Cl)cccc4Cl)noc3C3CC3)cc2Cl)C1,Activity,Mus musculus [9],Active
same,bioavailability,[10],18%
same,half-life,[11],36 min
same,CL/F,[12],16 mL/min/kg
same,Vd/F,[13],0.8 L/kg
same,AUC,[14],960 ng·h/mL
same,EC50,Bile acid receptor [1],9 nM
same,Efficacy,[2],100%
same,EC50,Bile acid receptor [3],110 nM
same,Efficacy,[4],78%
same,solubility,[5],171 µM
same,permeability,[6],46%
same,fold change (FC),[7],11
same,Cmax,[15],1470 ng/mL
same,Activity,Mus musculus [16],Active
same,Activity,[8],Not Active
